Results as given in ChEMBL document CHEMBL5724801, “EUbOPEN Chemogenomics Library - Multiplex” (2024).
“And” between values parts separate entries of the source, which are not always exact repeats. Identical values can stand only once.

Test system: U2OS
Assay: Multiplex assay against U2OS
Format: toxicity, cell-based
Details: human
How it was run: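 With compound added, live cells were imaged on a CQ1 microscope at 37°C and 5% CO2; staining with Hoechst33342, BioTracker Green Microtubule Cytoskeleton Dye, MitoTracker Red and Annexin V Alexa Fluor 680 had been done at seeding. The CellPathfinder machine-learning gating scheme split cells into Hoechst high-intensity objects or normal cells, normal cells into healthy, pyknosed or fragmented nuclei, and pyknosed cells into mitotic or apoptotic. The tubulin, mitochondrial-mass and membrane-permeability phenotypes are per cents of healthy-nucleus cells.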

[1] = 12 h, 1 µM, compound concentration 1 uM
[2] = 12 h, 10 µM, compound concentration 10 uM
[3] = 24 h, 1 µM, compound concentration 1 uM
[4] = 24 h, 10 µM, compound concentration 10 uM
[5] = 48 h, 1 µM, compound concentration 1 uM
[6] = 48 h, 10 µM, compound concentration 10 uM

CCCCC1=NC2(CCCC2)C(=O)N1Cc1ccc(-c2ccccc2-c2nnn[nH]2)cc1 [IRBESARTAN]
Population Apoptotic (%) [1]: 83% and 77%
Population Fragmented Nuclei (%) [1]: 25% and 9%
Population Healthy Nuclei (%) [1]: 66% and 82%
Population Hoechst High Intensity Objects (%) [1]: 2% and 0%
Population Membrane Permeable-Phenotype (%) [1]: 5% and 11%
Population Mitochondria Different-Phenotype (%) [1]: 1%
Population Mitotic Cells (%) [1]: 16% and 22%
Population Normal (%) [1]: 97% and 99%
Population Pyknosed Nuclei (%) [1]: 7%
Population Tubulin-Different-Phenotype (%) [1]: 1% and 8%
Total Cell Count [1]: 233 and 124
Population Apoptotic (%) [2]: 91% and 100%
Population Fragmented Nuclei (%) [2]: 22% and 18%
Population Healthy Nuclei (%) [2]: 68% and 74%
Population Hoechst High Intensity Objects (%) [2]: 2% and 0%
Population Membrane Permeable-Phenotype (%) [2]: 4% and 8%
Population Mitochondria Different-Phenotype (%) [2]: 3% and 6%
Population Mitotic Cells (%) [2]: 8% and 0%
Population Normal (%) [2]: 97% and 100%
Population Pyknosed Nuclei (%) [2]: 9% and 8%
Population Tubulin-Different-Phenotype (%) [2]: 2% and 8%
Total Cell Count [2]: 254 and 100
Population Apoptotic (%) [3]: 70% and 66%
Population Fragmented Nuclei (%) [3]: 23% and 12%
Population Healthy Nuclei (%) [3]: 69% and 76%
Population Hoechst High Intensity Objects (%) [3]: 3% and 2%
Population Membrane Permeable-Phenotype (%) [3]: 6% and 9%
Population Mitochondria Different-Phenotype (%) [3]: 3% and 2%
Population Mitotic Cells (%) [3]: 29% and 33%
Population Normal (%) [3]: 96% and 97%
Population Pyknosed Nuclei (%) [3]: 7% and 10%
Population Tubulin-Different-Phenotype (%) [3]: 3% and 4%
Total Cell Count [3]: 241 and 142
Population Apoptotic (%) [4]: 96% and 91%
Population Fragmented Nuclei (%) [4]: 18%
Population Healthy Nuclei (%) [4]: 73% and 72%
Population Hoechst High Intensity Objects (%) [4]: 2% and 0%
Population Membrane Permeable-Phenotype (%) [4]: 6% and 7%
Population Mitochondria Different-Phenotype (%) [4]: 3%
Population Mitotic Cells (%) [4]: 4% and 8%
Population Normal (%) [4]: 97% and 99%
Population Pyknosed Nuclei (%) [4]: 8%
Population Tubulin-Different-Phenotype (%) [4]: 4% and 3%
Total Cell Count [4]: 301 and 135
Population Apoptotic (%) [5]: 97% and 94%
Population Fragmented Nuclei (%) [5]: 18% and 14%
Population Healthy Nuclei (%) [5]: 71% and 76%
Population Hoechst High Intensity Objects (%) [5]: 2% and 4%
Population Membrane Permeable-Phenotype (%) [5]: 5% and 6%
Population Mitochondria Different-Phenotype (%) [5]: 2% and 1%
Population Mitotic Cells (%) [5]: 2% and 5%
Population Normal (%) [5]: 97% and 95%
Population Pyknosed Nuclei (%) [5]: 10% and 9%
Population Tubulin-Different-Phenotype (%) [5]: 2%
Total Cell Count [5]: 357 and 198
Population Apoptotic (%) [6]: 89% and 94%
Population Fragmented Nuclei (%) [6]: 14% and 16%
Population Healthy Nuclei (%) [6]: 75% and 72%
Population Hoechst High Intensity Objects (%) [6]: 3% and 4%
Population Membrane Permeable-Phenotype (%) [6]: 7% and 9%
Population Mitochondria Different-Phenotype (%) [6]: 3% and 7%
Population Mitotic Cells (%) [6]: 10% and 5%
Population Normal (%) [6]: 96% and 95%
Population Pyknosed Nuclei (%) [6]: 9% and 10%
Population Tubulin-Different-Phenotype (%) [6]: 3% and 7%
Total Cell Count [6]: 419 and 175
